From ChEMBL document CHEMBL1130061, “Discovery and biological activity of orally active peptidyl trifluoromethyl ketone inhibitors of human neutrophil elastase” (J Med Chem, 1997)
Numbered stars: 1 amine (or outer) side, 2 acyl side, 3 side chain; on linkers, the order of the positions; unused ones are H or OH. Peptide text beside a SMILES is read from it. * marks the point of attachment. CO = O=C([*:1])[*:2]; NHPh = c1ccc(N*)cc1; CF3 = FC(F)(F)*

Experiments:
[1] = target: T1, Neutrophil elastase (Homo sapiens, UniProt P08246); assay: Inhibitory activity against Human Neutrophil Elastase by HNE-catalyzed hydrolysis of MeO-Suc-Ala-Ala-Pro-Val-pNa
T1 sequence (P08246 whole entry): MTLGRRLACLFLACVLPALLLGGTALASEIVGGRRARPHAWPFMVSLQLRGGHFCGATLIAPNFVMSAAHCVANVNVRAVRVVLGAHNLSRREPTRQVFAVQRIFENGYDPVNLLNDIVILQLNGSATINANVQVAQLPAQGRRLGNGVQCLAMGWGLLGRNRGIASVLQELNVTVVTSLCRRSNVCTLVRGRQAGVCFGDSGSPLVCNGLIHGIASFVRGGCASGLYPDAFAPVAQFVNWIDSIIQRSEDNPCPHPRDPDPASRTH

[2] = test system: Cricetinae gen. sp.; assay: Inhibition at the oral dose of 25 mg/kg 30 min prior to […] dose of 10 microg of HNE in hamster; type: functional, Cricetulus griseus
[3] = test system: Cricetinae gen. sp.; assay: Inhibition at the oral dose of 10 mg/kg 30 min prior to […] dose of 50 microg of HNE in hamster; type: functional, Cricetulus griseus
Method in brief: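 Anesthetized hamsters received HNE (50 µg/hamster) intratracheally, with the compound given orally as a solution in 10% PEG/PBS 30 min beforehand. Lung hemorrhage was quantified 4 h later by spectrophotometric hemoglobin measurement in lung lavage. Percent inhibition is relative to HNE and saline controls: 100% equals saline, 0% equals HNE.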

[4] = test system: Mesocricetus auratus; assay: Oral administration at a dose of 37.5 mg/kg 30 min prior to HNE and reduction in the number of white blood cells was reported
[5] = species: Mesocricetus auratus; assay: Reduction in wet lung weight relative to the body weight in hamsters
[6] = test system: Mesocricetus auratus; assay: Oral administration at a dose of 37.5 mg/kg 30 min prior to HNE (100 mg/hamster) and reduction in the number of white blood cells was reported

SMILES | Ki [1] | inhibition in vivo at 25 mg/kg [2] | inhibition in vivo at 10 mg/kg [3] | Reduction [4] | Lw/Bw [5] | Reduction [6]
CC(C)[C@H](NC(=O)N1CCOCC1)C(=O)N1CCC[C@H]1C(=O)N[C@H](C(=O)C(F)(F)C(F)(F)F)C(C)C | 0.17 µM | 69% |  |  |  | 
COc1ccc(C(=O)N[C@H](C(=O)N2CCC[C@H]2C(=O)N[C@H](C(=O)C(F)(F)F)C(C)C)C(C)C)cc1 |  |  | 84% | 91% | 77 | 
CC(C)[C@H](NC(=O)c1ccc(C(=O)N2CCOCC2)cc1)C(=O)N1CCC[C@H]1C(=O)N[C@H](C(=O)C(F)(F)C(F)(F)F)C(C)C | 0.025 µM | 74% |  |  |  | 
CC(=O)N[C@H](C(=O)N1CCC[C@H]1C(=O)N[C@H](C(=O)C(F)(F)F)C(C)C)C(C)C (HELM PEPTIDE1{[ac].V.P.V.[FC(F)(F)[*:1]]}$$$$V2.0) | 0.045 µM |  |  |  | 8 | -120%

Further molecules by falling Ki [1], results first:

Ki [1] | SMILES | inhibition in vivo at 25 mg/kg [2] | inhibition in vivo at 10 mg/kg [3] | Reduction [4] | Lw/Bw [5] | Reduction [6]
0.0068 µM | CC(C)[C@H](NC(=O)c1ccccc1)C(=O)N1CCC[C@H]1C(=O)N[C@H](C(=O)C(F)(F)F)C(C)C (HELM PEPTIDE1{[O=C(c1ccccc1)[*:2]].V.P.V.[FC(F)(F)[*:1]]}$$$$V2.0) |  |  |  | 62 | -7%
0.0026 µM | CC(C)[C@H](NC(=O)Nc1ccccc1)C(=O)N1CCC[C@H]1C(=O)N[C@H](C(=O)C(F)(F)F)C(C)C ({NHPh-CO}-Val-Pro-Val-CF3) |  |  |  | -2 | -184%
0.0013 µM | CC(C)[C@H](NC(=O)Oc1ccccc1)C(=O)N1CCC[C@H]1C(=O)N[C@H](C(=O)C(F)(F)F)C(C)C |  | 91% | 77% | 62 | 
